Laboratory results taken from ChEMBL document CHEMBL1143847, “Competitive inhibitors of the CphA metallo-beta-lactamase from Aeromonas hydrophila” (Antimicrob Agents Chemother, 2007).

Experiments:
[1] = substrate: C[C@@H](O)[C@H]1C(=O)N2C(C(=O)O)=C(SCCNC=N)C[C@H]12; experiment: Activity of Aeromonas hydrophila beta lactamase CphA at pH 7.0
In short: (§1)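 Wild-type CphA kinetics with imipenem as substrate, measured in a mixed buffer adjusted to the stated pH with HCl or NaOH. The buffer held 40 mM sodium acetate, 20 mM each of cacodylate, MOPS, TAPS, CHES and CAPS, and 20 μg/ml BSA. Runs were at 30°C in thermostatted cells. Km and kcat came from initial rates. At pH 10 only kcat/Km was taken, because imipenem hydrolyses spontaneously.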

[2] = substrate: C[C@@H](O)[C@H]1C(=O)N2C(C(=O)O)=C(SCCNC=N)C[C@H]12; experiment: Activity of Aeromonas hydrophila beta lactamase CphA at pH 9.0; in short: as §1
[3] = substrate: C[C@@H](O)[C@H]1C(=O)N2C(C(=O)O)=C(SCCNC=N)C[C@H]12; experiment: Activity of Aeromonas hydrophila beta lactamase CphA at pH 8.0; in short: as §1

B1: Beta-lactamase (Aeromonas hydrophila), Q44079 (protein)
chain: MMKGWMKCGLAGAVVLMASFWGGSVRAAGMSLTQVSGPVYVVEDNYYVQENSMVYFGAKGVTVVGATWTPDTARELHKLIKRVSRQPVLEVINTNYHTDRAGGNAYWKSIGAKVVSTRQTRDLMKSDWAEIVAFTRKGLPEYPDLPLVLPNVVHEGDFTLQEGKLRAFYAGPAHTPDGIFVYFPDQQVLYGNCILKEKLGNLSFADVKAYPRTLERLKAMKLPIKTVVGGHDSPLHGPELIDHYEALIKAAPQS
Km [1]: 120 µM
kcat [1]: 210 s⁻¹
Km [2]: 63 µM
kcat [2]: 49 s⁻¹
Km [3]: 83 µM
kcat [3]: 140 s⁻¹
